Experimental data from PubChem BioAssay AID504403 (Broad Institute, 2011).
Activity calls are given as the source filed them.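 Rule for the calls: active = active in every replicate test, each curve reaching caspase activation of 10% of the positive control signal; inconclusive = replicate tests disagree, some active and some inactive; inactive = inactive in every replicate test.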

Assay: caspase activation in Bax/Bak-null MEFs, dose response, counter-screen for A1 inhibitor project, cell-based, mouse embryonic fibroblasts, luminescence, dry powder, set 3 (AID 504403)
Conditions: Bax/Bak-/- MEF caspase activation, CaspaseGlo luminescence, 3 h
Method in brief: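 Material – Bax/Bak-null MEF cells · Quantity – 2500 cells per well · Buffer or medium – RPMI-1640, 10% heat-inactivated FBS · Times – compound 3 h at 37 °C, pre-read cooling 30 min · Technique – Caspase-Glo luminescent caspase assay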

[1] = measured here: test 2 replicate, at 35 µM, stronger effect = higher value

Row | SMILES | caspase activation (at 35 µM (top of the series)) | caspase activation [1] [%] | outcome [1]
1 | Cc1ccc(S(=O)(=O)c2c([N+](=O)[O-])c(=O)n(C)c3ccccc23)cc1 | 0.276% (inactive) | 0.073 | 
2 | Cc1ccc(Sc2c(Sc3ccc(C)cc3)c3ccccc3n(Cc3ccccc3)c2=O)cc1 | 0.02% (inactive) | -0.616 | 
3 | COc1ccc(CCNc2nc(N3CCOCC3)nc(N3CCOCC3)n2)cc1OC | 0.042% (inactive) | 0.071 | 
4 | Cn1c(=O)c(Sc2ccccn2)c(Sc2ccccn2)c2ccccc21 | 0.166% (inactive) | -0.337 | 
5 | C/C(=N\Nc1nc(N2CCCCC2)nc(N2CCCCC2)n1)c1ccc(F)cc1 | -0.284% (inactive) | -0.01 | 
6 | CCn1c(=O)c([N+](=O)[O-])c(Sc2ccc(C)cc2)c2ccccc21 | -0.025% (inactive) | -0.559 | 
7 | O=c1c([N+](=O)[O-])c(Cl)c2ccccc2n1Cc1ccccc1 | -0.005% (inactive) | 3.16 | 
8 | COc1nc2ccccc2c(Cl)c1[N+](=O)[O-] | 0.674% (inactive) | 0.222 | 
9 | COc1c([N+](=O)[O-])c(=O)n(C)c2ccccc12 | 0.061% (inactive) | 0.257 | 
10 | CC1(C)CCC(c2ccc(Cl)cc2)=C(CN2CCN(c3ccc(C(=O)NS(=O)(=O)c4ccc(N[C@H](CCN5CCOCC5)CSc5ccccc5)c(S(=O)(=O)C(F)(F)F)c4)cc3)CC2)C1 |  |  | inactive
11 | COCCn1c(=O)c([N+](=O)[O-])c(Sc2ccc(C)cc2)c2ccccc21 | 0.682% (inactive) | -0.602 | 
12 | Cc1ccc(Sc2c(Sc3ccc(C)cc3)c3ccccc3n(C)c2=O)cc1 | -0.06% (inactive) | -0.477 | 
13 | COCCn1c(=O)c([N+](=O)[O-])c(Cl)c2ccccc21 | 0.693% (inactive) | -0.136 | 
14 | Cn1c(=O)c([N+](=O)[O-])c(Sc2ccccn2)c2ccccc21 | 0.303% (inactive) | 0.033 | 
